Data set [1] has as its target T1, Vitamin D3 receptor (Homo sapiens) (UniProt P11473).
T1 sequence (whole entry): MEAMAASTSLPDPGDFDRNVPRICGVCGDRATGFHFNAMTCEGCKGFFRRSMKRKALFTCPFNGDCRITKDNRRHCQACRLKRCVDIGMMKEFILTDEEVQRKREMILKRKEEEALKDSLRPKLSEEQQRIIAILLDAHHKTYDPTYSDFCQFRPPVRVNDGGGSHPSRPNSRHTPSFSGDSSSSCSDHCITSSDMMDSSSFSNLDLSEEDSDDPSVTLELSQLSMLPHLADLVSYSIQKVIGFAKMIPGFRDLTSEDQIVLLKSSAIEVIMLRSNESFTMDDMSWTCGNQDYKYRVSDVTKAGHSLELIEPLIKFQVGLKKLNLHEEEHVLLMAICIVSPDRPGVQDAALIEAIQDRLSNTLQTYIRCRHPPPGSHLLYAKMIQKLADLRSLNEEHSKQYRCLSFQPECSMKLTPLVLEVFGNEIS
Nature of the data set: Displacement of fluormone from human full length VDR after 2 hrs by fluorescence polarization assay relative to 1,25D. Conditions: concentration not given here. The procedure, abridged:
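Competitive fluorescence polarization VDR binding kit used per manufacturer conditions; compounds tested from 10^-11 to 10^-5 M. IC50 calculated from averaged measurements; activity also expressed as percentage with 1,25D set to 100%.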
In general terms: In fluorescence polarisation assays a small probe gives low polarisation when free and higher when bound to something large.

For data set [2], the system named is MCF7. Kind of data set: Antiproliferative activity against 2D culture of human MCF7 cells assessed as cell proliferation at 100 nM after 48 hrs by MTT assay. Format: functional. Conditions: MCF7, 48 h, read-out: Activity. Put shortly:
(§1)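 MTT assay in 2D cultures; cells grown in DMEM with 10% FBS, penicillin/streptomycin, 2 mM L-glutamine at 37 °C in 5% CO2, then treated in charcoal-treated FCS medium for 48 h at 100 nM. Ethanol vehicle controls; proliferation expressed as percentage ± SD of vehicle-treated cells.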
For orientation: Formazan colour is commonly taken as a measure of viable cells.

Data set [3] relates to MCF7. Kind of data set: Antiproliferative activity against 3D culture of human MCF7 cells assessed as cell proliferation at 100 nM after 5 days by DAPI staining-based phase contrast microscopic method. Format: functional. Conditions: MCF7, 120 h, read-out: Activity. Put shortly: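 Three-dimensional MCF-7 cultures treated 5 days with 10^-7 M in charcoal-treated FCS medium; ethanol vehicle. Phase-contrast photographs taken, sphere diameters traced manually across each sphere and scored as relative units; proliferation given as percentage ± SD of vehicle-treated cells.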

The target of data set [4] is T1, Vitamin D3 receptor (Homo sapiens). Kind of data set: Agonist activity at VDR in human MCF7 cells assessed as transcription of CYP24A1 gene after 24 hrs by luciferase reporter gene assay relative to 1,25D. Type of data set: cell-based. Put shortly: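 Cells transfected with 1 µg pCYP24A1-Luc plasmid (luciferase under a consensus VDRE from the 24-hydroxylase promoter); after 24 h medium replaced with compound at 10^-11 to 10^-6 M. Bioluminescence imaged and total photon counts quantified. EC50 from dose-response curves as concentration raising luciferase activity by 50%; ratio given as analogue EC50 relative to 1,25D.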

Another data set concerns HaCaT. Nature of the data set: Induction of human HaCaT cell differentiation at 100 nM after 48 hrs. Format: functional, cell-based. The procedure, abridged: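 HaCaT keratinocytes treated with 100 nM for 48 hours in charcoal-treated FCS medium, ethanol vehicle control, and differentiation then assessed.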
The target in data set [5] is T2, Vitamin D3 receptor (Homo sapiens, UniProt P11473).
T2 sequence (P11473 whole entry): T1 sequence (whole entry)
Kind of data set: Displacement of fluormone from human full length VDR after 2 hrs by fluorescence polarization assay.

A further data set deals with SK-OV-3. Kind of data set: Antiproliferative activity against 2D culture of human SKOV3 cells assessed as cell proliferation at 100 nM after 48 hrs by MTT assay. Type of data set: functional. Conditions: SK-OV-3, 48 h, read-out: Activity. Put shortly: as §1
A further data set concerns PC-3. Kind of data set: Antiproliferative activity against 2D culture of human PC3 cells assessed as cell proliferation at 100 nM after 48 hrs by MTT assay. Format: functional. Conditions: PC-3, 48 h, read-out: Activity. The procedure, abridged:
as §1

The subject of data set [6] is Mus musculus. Kind of data set: Hypercalcemic activity in CD1 mouse assessed as serum calcium levels at 0.3 ug/kg, ip administered every other day for 3 weeks measured on […] relative to 1,25D. Format: ADME, organism-based. Conditions: in vivo, 0.0003 mg/kg, 504 h. Put shortly:
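Mice dosed every other day for 21 days at 0.3 µg/kg, n=5 per group, with vehicle controls; serum calcium reported as mean ± SD.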

The nature of data set [7]: Antiproliferative activity against 2D culture of human HaCaT cells assessed as cell proliferation at 100 nM after 48 hrs by MTT assay. Type of data set: cell-based. Conditions: HaCaT cells (2D culture), read-out: Activity. The procedure, abridged:
as §1

Data set [8] has as its target T2, Vitamin D3 receptor. Nature of the data set: Agonist activity at VDR in human MCF7 cells assessed as increase in transcription of CYP24A1 gene after 24 hrs by luciferase reporter gene assay. Type of data set: cell-based. (In general: In a reporter assay the amount or activity of a reporter protein is the signal.)
Data set [9] has as its system Mus musculus. Kind of data set: Toxicity in CD1 mouse assessed as effect on liver at 0.5 to 5 ug/kg, ip administered every other day for 3 weeks measured on […] by hematoxylin and eosin staining-based assay. Format: organism-based. Conditions: in vivo, 504 h.
The subject of data set [10] is MDA-MB-436. Nature of the data set: Cytotoxicity against 3D culture of cancer stem cells derived from human MDA-MB-436 cells assessed as decrease in number of mammospheres at 100 nM after 5 days by DAPI staining-based phase contrast microscopic method. Format: functional, cell-based. Put shortly:
(§2)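 MDA-MB-436 cells enriched in cancer stem cells grown in a commercial 3D sphere assay per manufacturer's instructions; ethanol or compound (10^-8 or 10^-7 M) added for 5 days. Mammosphere number and diameter quantified from phase-contrast images by manual diameter tracing.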

Data set [11] deals with Mus musculus. Nature of the data set: Toxicity in CD1 mouse assessed as body weight loss at 0.5 to 5 ug/kg, ip administered every other day for 3 weeks measured every week during compound dosing. Format: organism-based. Conditions: in vivo, 504 h.
Data set [12] has as its system MDA-MB-231. Kind of data set: Antitumor activity against luciferase expressing human MDA-MB-231 cells xenografted in SCID mouse assessed as tumor growth inhibition at 1 ug/kg, ip administered every other day measured every 7 days […] to day 28 post last dose. Type of data set: functional, organism-based. Put shortly:
(§3)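 SCID mice given subcutaneous MDA-MB-231-luc cells; ten days later (treatment day 0) split into two groups, dosed i.p. at 1 µg/kg in sesame oil, controls sesame oil. Tumor growth followed by in vivo bioluminescence imaging (photon flux) every 7 days until day 28; survival followed to day 60.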

Data set [13] deals with Mus musculus. Nature of the data set: Toxicity in CD1 mouse assessed as effect on kidney at 0.5 to 5 ug/kg, ip administered every other day for 3 weeks measured on […] by hematoxylin and eosin staining-based assay. Format: organism-based. Conditions: in vivo, 504 h.
The test system of data set [14] is MDA-MB-436. Kind of data set: Cytotoxicity against 3D culture of cancer stem cells derived from human MDA-MB-436 cells assessed as decrease in growth of mammospheres at 100 nM after 5 days by DAPI staining-based phase contrast microscopic method. Type of data set: functional, cell-based. Put shortly:
as §2

Data set [15] concerns MDA-MB-231. Kind of data set: Antitumor activity against luciferase expressing human MDA-MB-231 cells xenografted in SCID mouse assessed as increase in mouse survival at 1 ug/kg, ip administered every other day starting from day 10 post tumor implantation to day 60. Type of data set: functional, organism-based. Put shortly:
as §3

The subject of data set [16] is Mus musculus. Kind of data set: Hypercalcemic activity in CD1 mouse serum at 0.5 to 5 ug/kg, ip administered every other day for 3 weeks measured on […]. Format: ADME, organism-based. Conditions: in vivo, 504 h.

SMILES strings stand for the structures. Activity calls are given as the source filed them. The rule behind the calls is not given here.

Usually inhibition stands for the percentage by which the read-out fell short of the control. Low values mean a weak effect, high ones a strong effect. As usually defined, the IC50 is the concentration needed to halve the response being measured. Higher therefore signals weaker potency in that assay. As usually defined, the EC50 is the concentration giving half of the maximal effect.

`C=C1/C(=C\C=C(/CCCCCC)c2cccc(CCCCCC(C)(C)O)c2)C[C@@H](O)C[C@@H]1O` gave an inhibition in data set [1] of 9%. The growth at 0.1 µM in the data set on MCF7 [2] is 78%; in the data set on MCF7 [3] it was 79%; in the data set on SK-OV-3, 76%; in the data set on PC-3, 80%. In addition, the Activity in data set [4] was 17%; with Mus musculus [6], 0%. Further, the result in the data set on HaCaT was Active. For the same molecule, the IC50 on Vitamin D3 receptor [5] lay within 8.3 to 40 nM. Besides, in [7], the viability at 48 h, 0.1 µM was 74%. For the same molecule, the half-maximal effective concentration (EC50) at Vitamin D3 receptor [8] is 10 to 13 nM.
`C=C1/C(=C\C=C(/CC)c2cccc(CCCCCC(C)(C)O)c2)C[C@@H](O)C[C@@H]1O`: the Activity entry was “Non-Toxic” with Mus musculus [9]; 33% in [4]; “Non-Toxic” with Mus musculus [11]; “Non-Toxic” with Mus musculus [13]; 0% in the data set with Mus musculus [6]; “Non-Toxic” in the data set on Mus musculus [16]. Besides, the inhibition in [1] was found to be 24%. For the same molecule, the growth at 0.1 µM was determined as 65% with MCF7 [2], 69% in the data set with MCF7 [3], 78% in the data set with SK-OV-3 and 78% with PC-3. Besides, the result with MDA-MB-436 [10], with HaCaT, with MDA-MB-436 [14] and in the data set on MDA-MB-231 [15] was Active. The TGI result in the data set on MDA-MB-231 [12] was “Active”. The molecule also returned an IC50 at Vitamin D3 receptor [5] of 4.5 to 11 nM. Further, the viability at 48 h, 0.1 µM in data set [7] came out at 68%. The EC50 on Vitamin D3 receptor [8] fell in the range of 5.6 to 6.2 nM.
Take `C=C1/C(=C\C=C(/CCCC)c2cccc(CCCCCC(C)(C)O)c2)C[C@@H](O)C[C@@H]1O`: in data set [1], the inhibition is 12%. Moreover, the growth at 0.1 µM in the data set with MCF7 [2] was 74%; in the data set with MCF7 [3] it was 84%; in the data set with SK-OV-3, 81%; in the data set on PC-3, 84%. Also, the Activity in [4] is 19%; in the data set with Mus musculus [6], 34%. In addition, the outcome in the data set on HaCaT was Active. At Vitamin D3 receptor [5], this molecule gave an IC50 of 10 to 18 nM. For the same molecule, the viability at 48 h, 0.1 µM in data set [7] was found to be 71%. For the same molecule, on Vitamin D3 receptor [8], the EC50 was 9 to 11 nM.
On to `C=C1/C(=C\C=C(/CCC)c2cccc(CCCCCC(C)(C)O)c2)C[C@@H](O)C[C@@H]1O`, for which the inhibition in data set [1] was 10%. Further, the growth at 0.1 µM with MCF7 [2] came to 69%; in the data set with MCF7 [3], 74%; in the data set with SK-OV-3, 82%; in the data set on PC-3 it was 83%. Also, the Activity is 21% in [4] and 41% in the data set on Mus musculus [6]. The result in the data set on HaCaT was Active. Moreover, at Vitamin D3 receptor [5], the IC50 lay in the range of 5.6 to 55 nM. The viability at 48 h, 0.1 µM in [7] stood at 71%. Moreover, on Vitamin D3 receptor [8], the concentration for a half-maximal effect (EC50) was in the range of 8.6 to 9.9 nM.
Take `C=C1/C(=C\C=C(/CCCCCCC)c2cccc(CCCCCC(C)(C)O)c2)C[C@@H](O)C[C@@H]1O`: the inhibition in data set [1] amounted to 7%. Further, the growth at 0.1 µM in the data set on MCF7 [2] amounted to 69%; with MCF7 [3], 55%; in the data set with SK-OV-3 it was 83%; in the data set on PC-3 it was 79%. For the same molecule, the Activity in [4] was 5%; in the data set with Mus musculus [6], 0%. In the data set with HaCaT, the result was Active. Further, the IC50 at Vitamin D3 receptor [5] lay in the range of 3.5 to 160 nM. The viability at 48 h, 0.1 µM in data set [7] was 71%. In addition, the EC50 at Vitamin D3 receptor [8] was 29 to 40 nM.
As to `C=C1/C(=C\C=C2/CCC[C@]3(C)[C@@H]([C@H](C)CCCC(C)(C)O)CC[C@@H]23)C[C@@H](O)C[C@@H]1O` [CALCITRIOL], the growth at 0.1 µM with MCF7 [2] was found to be 66%; in the data set with MCF7 [3], 61%; in the data set on SK-OV-3, 78%; in the data set with PC-3, 77%. In addition, the result with HaCaT was Active. In addition, in [7], the viability at 48 h, 0.1 µM was determined as 69%.

The record behind these values is ChEMBL document CHEMBL4184327, “Aromatic-Based Design of Highly Active and Noncalcemic Vitamin D Receptor Agonists” (J Med Chem, 2018).
